Values belong to the molecule of their own block, whether it stands above or below them. Where a SMILES comes first, the peptide text is derived from it.
Legend:
Conditions in all cases: BL21-DE3
[1] = molecular target: T1, UDP-N-acetylglucosamine--peptide N-acetylglucosaminyltransferase 110 kDa subunit (Homo sapiens) (UniProt O15294); assay: Binding affinity to human OGT expressed in Escherichia coli […] cells assessed as alpha-FLAG-HRP activity relative to alpha-A-crystallin peptide by azido-ELISA
T1 sequence (whole entry): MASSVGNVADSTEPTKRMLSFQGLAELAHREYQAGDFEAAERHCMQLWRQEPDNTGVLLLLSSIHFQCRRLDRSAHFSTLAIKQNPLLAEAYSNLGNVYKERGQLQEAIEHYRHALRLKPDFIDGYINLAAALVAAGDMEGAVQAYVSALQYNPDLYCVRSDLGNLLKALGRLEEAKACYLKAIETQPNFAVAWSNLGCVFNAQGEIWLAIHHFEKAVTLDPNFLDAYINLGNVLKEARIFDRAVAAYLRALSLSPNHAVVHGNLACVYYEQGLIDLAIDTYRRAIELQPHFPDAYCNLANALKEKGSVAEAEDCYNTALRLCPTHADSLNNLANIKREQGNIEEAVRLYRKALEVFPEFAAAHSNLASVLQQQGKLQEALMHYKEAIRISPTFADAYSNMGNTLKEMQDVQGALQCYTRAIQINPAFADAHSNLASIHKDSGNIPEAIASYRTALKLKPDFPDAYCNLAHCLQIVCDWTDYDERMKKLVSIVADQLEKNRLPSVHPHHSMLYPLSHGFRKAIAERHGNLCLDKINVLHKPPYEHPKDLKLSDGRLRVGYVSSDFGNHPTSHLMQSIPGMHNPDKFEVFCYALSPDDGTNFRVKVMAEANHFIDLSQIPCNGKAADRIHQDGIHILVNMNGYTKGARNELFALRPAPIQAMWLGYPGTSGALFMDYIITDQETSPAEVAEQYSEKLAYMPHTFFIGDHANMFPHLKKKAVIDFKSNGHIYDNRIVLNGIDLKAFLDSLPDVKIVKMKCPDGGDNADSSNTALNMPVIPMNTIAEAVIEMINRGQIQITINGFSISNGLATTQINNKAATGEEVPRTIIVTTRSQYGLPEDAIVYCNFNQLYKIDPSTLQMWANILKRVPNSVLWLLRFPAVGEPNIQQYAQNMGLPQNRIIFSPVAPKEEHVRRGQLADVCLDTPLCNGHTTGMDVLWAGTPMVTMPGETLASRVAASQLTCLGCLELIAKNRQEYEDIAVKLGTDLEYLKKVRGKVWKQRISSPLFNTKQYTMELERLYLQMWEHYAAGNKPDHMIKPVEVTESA
Procedure, shortened: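 Biotinylated peptides are reacted at saturating levels with Ni-column-purified human OGT from E. coli BL21(DE3), plus UDP-GlcNAz 62.5 μM, MgCl2 12.5 μM and β-mercaptoethanol 1 mM, for 4 h at 37 °C. Reactions are stopped with pH 4.5 sodium acetate and captured on NeutrAvidin. Product is tagged with phosphine-FLAG, detected by anti-FLAG-HRP/TMB at A450, normalized to the parent peptide after Ala-peptide background subtraction. Data are from 3 experiments, each in triplicate.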

[2] = substrate: CC[C@H](C)[C@H](NC(=O)[C@H](C)N)C(=O)N1CCC[C@H]1C(=O)N[C@H](C(=O)N[C@@H](CO)C(=O)N[C@@H](CCCNC(=N)N)C(=O)N[C@@H](CCC(=O)O)C(=O)N[C@@H](CCC(=O)O)C(=O)N[C@@H](CCCCN)C(=O)O)C(C)C; assay: (§1) Binding affinity to human OGT expressed in Escherichia coli BL1 (DE3) cells by azido-ELISA
Procedure, shortened: (§2)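 Km is derived from the azido-ELISA using Ni-purified human OGT expressed in E. coli BL21(DE3), with UDP-GlcNAz as donor, MgCl2 and β-mercaptoethanol, incubated at 37 °C. Biotinylated peptide product is captured on NeutrAvidin, Staudinger-tagged with phosphine-FLAG (0.2 mM, 2 h, 37 °C), and quantified by anti-FLAG-HRP with TMB at 450 nm.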

[3] = substrate: CC[C@H](C)[C@H](NC(=O)[C@H](C)N)C(=O)N1CCC[C@H]1C(=O)N[C@H](C(=O)N[C@@H](CO)C(=O)N[C@@H](CCCNC(=N)N)C(=O)N[C@@H](C)C(=O)N[C@@H](CCC(=O)O)C(=O)N[C@@H](CCCCN)C(=O)O)C(C)C; assay: as §1; procedure, shortened: as §2
[4] = substrate: CC[C@H](C)[C@H](NC(=O)[C@H](C)N)C(=O)N1CCC[C@H]1C(=O)N[C@H](C(=O)N[C@@H](CO)C(=O)N[C@@H](CCCNC(=N)N)C(=O)N1CCC[C@H]1C(=O)N[C@@H](CCC(=O)O)C(=O)N[C@@H](CCCCN)C(=O)O)C(C)C; assay: as §1; procedure, shortened: as §2

Activity [1]: 1.8
Molecule: CC[C@H](C)[C@H](NC(=O)[C@@H]1CCCN1)C(=O)N1CCC[C@H]1C(=O)N[C@H](C(=O)N[C@@H](CO)C(=O)N[C@@H](CCCNC(=N)N)C(=O)N[C@@H](CCC(=O)O)C(=O)N[C@@H](CCC(=O)O)C(=O)N[C@@H](CCCCN)C(=O)O)C(C)C (H-PIPVSREEK-OH)

Activity [1]: 2
Molecule: CC[C@H](C)[C@H](NC(=O)[C@@H](N)CCCNC(=N)N)C(=O)N1CCC[C@H]1C(=O)N[C@H](C(=O)N[C@@H](CO)C(=O)N[C@@H](CCCNC(=N)N)C(=O)N[C@@H](CCC(=O)O)C(=O)N[C@@H](CCC(=O)O)C(=O)N[C@@H](CCCCN)C(=O)O)C(C)C (H-RIPVSREEK-OH)

B1: UDP-N-acetylglucosamine--peptide N-acetylglucosaminyltransferase 110 kDa subunit (Homo sapiens), O15294 (protein)
chain: T1 sequence (whole entry)
Km [2]: 8.7 µM | Km [3]: 0.5 µM | Km [4]: 0.8 µM
